The test system of the assay is HeLa. As to the kind of experiment: Antiproliferative activity against human HeLa cells assessed as inhibition of cell growth incubated for 24 hrs by MTT assay. Type of assay: functional, cell-based. A digest of the protocol:
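Cells kept in DMEM with 10% FBS and 1% antibiotic-antimycotic at 37 °C and 5% CO2. Seeded at 8 × 10^3 cells per 100 μL and left 24 h, then exposed 24 h to 5, 10, 20, 50 or 100 μM. MTT at 0.5 mg/mL in HBSS was added for 2–4 h at 37 °C in the dark. Formazan was dissolved in DMSO, A570 was read, and IC50 was derived.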

Structures are written as SMILES. pIC50: −log10 of the molar value.

The term pIC50 denotes the negative decadic logarithm of the IC50, by convention in mol/L. For the molecule `C=C(C)[C@@H](O)[C@H](O)C[C@H](C)[C@@H]1CC[C@]2(C)C3=CC[C@H]4C(C)(C)C(=O)CC[C@]4(C)[C@H]3CC[C@@]12C`, the negative logarithm of the IC50 (pIC50) was below 4.00.

The values are drawn from ChEMBL document CHEMBL6083205, “A comprehensive apoptotic assessment of niloticin in cervical cancer cells: a tirucallane-type triterpenoid from Aphanamixis polystachya (Wall.) Parker” (RSC Med Chem, 2024).
